Assay results reported in ChEMBL document CHEMBL4177605, “3'-Hydroxy-3,4'-dimethoxyflavone blocks tubulin polymerization and is a potent apoptotic inducer in human SK-MEL-1 melanoma cells” (Bioorg Med Chem, 2017).
Activity calls are given as the source filed them. The rule behind the calls is not given here.

How the values were obtained:
SK-MEL-1 [1] = experiment: Cytotoxicity against human SK-MEL-1 cells assessed as reduction in cell viability after 72 hrs by MTT assay; format: functional, cell-based; conditions: SK-MEL-1, 72 h
Outline: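 1×10^4 exponentially growing cells were seeded with a range of compound concentrations for 72 h. MTT (0.5 mg/mL) was added for 4 h at 37 °C, and formazan was dissolved in 10% SDS/0.05 M HCl overnight at room temperature in the dark. A570 was read. IC50 was found by nonlinear regression for each experiment, with at least three independent experiments in triplicate.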

SK-MEL-1 [2] = experiment: Cell cycle arrest in human SK-MEL-1 cells assessed as accumulation at sub-G1 phase at 3 uM after 24 hrs by propidium iodide staining-based flow cytometry (reference value: 4.5+/-1.6%); format: functional
SK-MEL-1 [3] = experiment: Cell cycle arrest in human SK-MEL-1 cells assessed as accumulation at sub-G1 phase at 10 uM after 24 hrs by propidium iodide staining-based flow cytometry (reference value: 4.5+/-1.6%); format: functional
SK-MEL-1 [4] = experiment: Cell cycle arrest in human SK-MEL-1 cells assessed as accumulation at sub-G1 phase at 30 uM after 24 hrs by propidium iodide staining-based flow cytometry (reference value: 4.5+/-1.6%); format: functional
SK-MEL-1 [5] = experiment: Cell cycle arrest in human SK-MEL-1 cells assessed as accumulation at G1 phase at 3 uM after 24 hrs by propidium iodide staining-based flow cytometry (reference value: 61.5+/-1.7%); format: functional
SK-MEL-1 [6] = experiment: Cell cycle arrest in human SK-MEL-1 cells assessed as accumulation at G1 phase at 10 uM after 24 hrs by propidium iodide staining-based flow cytometry (reference value: 61.5+/-1.7%); format: functional
SK-MEL-1 [7] = experiment: Cell cycle arrest in human SK-MEL-1 cells assessed as accumulation at G1 phase at 30 uM after 24 hrs by propidium iodide staining-based flow cytometry (reference value: 61.5+/-1.7%); format: functional
SK-MEL-1 [8] = experiment: Cell cycle arrest in human SK-MEL-1 cells assessed as accumulation at S phase at 3 uM after 24 hrs by propidium iodide staining-based flow cytometry (reference value: 17.7+/-0.4%); format: functional
SK-MEL-1 [9] = experiment: Cell cycle arrest in human SK-MEL-1 cells assessed as accumulation at S phase at 10 uM after 24 hrs by propidium iodide staining-based flow cytometry (reference value: 17.7+/-0.4%); format: functional
SK-MEL-1 [10] = experiment: Cell cycle arrest in human SK-MEL-1 cells assessed as accumulation at S phase at 30 uM after 24 hrs by propidium iodide staining-based flow cytometry (reference value: 17.7+/-0.4%); format: functional
SK-MEL-1 [11] = experiment: Cell cycle arrest in human SK-MEL-1 cells assessed as accumulation at G2/M phase at 3 uM after 24 hrs by propidium iodide staining-based flow cytometry (reference value: 16.1+/-0.2%); format: functional
SK-MEL-1 [12] = experiment: Cell cycle arrest in human SK-MEL-1 cells assessed as accumulation at G2/M phase at 10 uM after 24 hrs by propidium iodide staining-based flow cytometry (reference value: 16.1+/-0.2%); format: functional
SK-MEL-1 [13] = experiment: Cell cycle arrest in human SK-MEL-1 cells assessed as accumulation at G2/M phase at 30 uM after 24 hrs by propidium iodide staining-based flow cytometry (reference value: 16.1+/-0.2%); format: functional
SK-MEL-1 [14] = experiment: Induction of apoptosis in human SK-MEL-1 cells assessed as condensation of cell nuclei and chromatins at 30 uM after 24 hrs by bisbenzimide trihydrochloride staining-based fluorescent microscopic analysis; format: functional
Outline: (§1)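 Cells were treated with 30 µM for 24 h, then stained with bisbenzimide trihydrochloride. Nuclear chromatin condensation and fragmentation were viewed by fluorescence microscopy.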

SK-MEL-1 [15] = experiment: Induction of apoptosis in human SK-MEL-1 cells assessed as chromatin fragmentation at 30 uM after 24 hrs by bisbenzimide trihydrochloride staining-based fluorescent microscopic analysis; format: functional, cell-based; outline: as §1
SK-MEL-1 [16] = experiment: Induction of apoptosis in human SK-MEL-1 cells assessed as increase in caspase-3/7 activity by measuring DEVD-pNA substrate cleavage up to 30 uM after 24 hrs by Bradford dye binding assay; format: functional, cell-based
Outline: (§2)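 After treatment, cells were lysed in 50 mM HEPES pH 7.4, 1 mM DTT, 0.1 mM EDTA, 0.1% CHAPS. Protein was quantified by Bradford and equal amounts were used. DEVD-pNA (caspase-3/7), IETD-pNA (caspase-8) or LEHD-pNA (caspase-9) cleavage was read as net A405 increase at 37 °C. Results are fold increase over control, means ± SE of three experiments in triplicate.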

SK-MEL-1 [17] = experiment: Induction of apoptosis in human SK-MEL-1 cells assessed as increase in caspase-3/7 activity by measuring DEVD-pNA substrate cleavage at 3 uM after 24 hrs by Bradford dye binding assay; format: functional, cell-based; outline: as §2
SK-MEL-1 [18] = experiment: Induction of apoptosis in human SK-MEL-1 cells assessed as increase in caspase-8 activity by measuring IETD-pNA substrate cleavage up to 30 uM after 24 hrs by Bradford dye binding assay; format: functional, cell-based; outline: as §2
SK-MEL-1 [19] = experiment: Induction of apoptosis in human SK-MEL-1 cells assessed as increase in caspase-8 activity by measuring IETD-pNA substrate cleavage at 3 uM after 24 hrs by Bradford dye binding assay; format: functional, cell-based; outline: as §2
SK-MEL-1 [20] = experiment: Induction of apoptosis in human SK-MEL-1 cells assessed as increase in caspase-9 activity by measuring LEHD-pNA substrate cleavage up to 30 uM after 24 hrs by Bradford dye binding assay; format: functional, cell-based; outline: as §2
SK-MEL-1 [21] = experiment: Induction of apoptosis in human SK-MEL-1 cells assessed as increase in caspase-9 activity by measuring LEHD-pNA substrate cleavage at 3 uM after 24 hrs by Bradford dye binding assay; format: functional, cell-based; outline: as §2
SK-MEL-1 [22] = experiment: Induction of apoptosis in human SK-MEL-1 cells assessed as cleavage of main executioner caspase up to 30 uM after 24 hrs by Western blot method; format: functional, cell-based
Outline: (§3)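 Cells were treated with increasing concentrations for 24 h and washed in PBS. Whole-cell lysates were used for pro-caspase-3. For cytochrome c, a cytosolic fraction was prepared: cells swelled in hypotonic HEPES buffer with 250 mM sucrose, were lysed through a 22-gauge needle, and spun at 1000×g then 105000×g (45 min, 4 °C). Both were probed by immunoblotting.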

SK-MEL-1 [23] = experiment: Induction of apoptosis in human SK-MEL-1 cells assessed as increase in […] cytochrome c level by Western blot analysis; format: functional, cell-based; outline: as §3
Bos taurus = species: Bos taurus; experiment: Inhibition of bovine tubulin polymerization measured at every 30 secs intervals for 50 mins in presence of GTP
Outline: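 Purified bovine tubulin without MAPs was incubated in 80 mM PIPES pH 7.0 with 1 mM GTP, 1 mM EGTA, 1 mM MgCl2 and 10% glycerol at 37 °C, across several compound concentrations. A340 was recorded every 30 s for 50 min. Taxol (10 µM) and colchicine (5 µM) served as promotion and inhibition controls.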

SK-MEL-1 [24] = experiment: Cytotoxicity against human SK-MEL-1 cells assessed as formation of unhealthy cells after 24 hrs by inverted phase contrast microscopic analysis; format: functional, cell-based
Outline: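 Cells were grown in RPMI 1640 with 10% heat-inactivated FBS, 2 mM L-glutamine and penicillin/streptomycin (37 °C, 5% CO2). They were incubated with vehicle or increasing concentrations for 24 h, then imaged under an inverted phase-contrast microscope.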

Q: For `COc1cc(-c2oc3ccccc3c(=O)c2O)ccc1O`, which IC50 (SK-MEL-1 [1]) is on record?
A: 22 µM

Q: With `COc1ccc2c(=O)c(O)c(-c3ccc(O)c(OC)c3)oc2c1` as the molecule, how does the IC50 (SK-MEL-1 [1]) read?
A: 37 µM

Q: `COc1ccc2c(=O)c(O)c(-c3ccc(O)cc3)oc2c1` was tested. Which IC50 (SK-MEL-1 [1]) did it give?
A: > 100 µM

Q: `COc1ccc(-c2oc3ccccc3c(=O)c2O)cc1O` was tested. Which IC50 (SK-MEL-1 [1]) did it give?
A: 32.6 µM

Q: How did the IC50 (SK-MEL-1 [1]) turn out when `COc1ccc2c(=O)c(O)c(-c3ccccc3O)oc2c1` was run?
A: > 100 µM

Q: How did the IC50 (SK-MEL-1 [1]) turn out when `COc1c(-c2ccc(O)cc2)oc2ccccc2c1=O` was run?
A: 91 µM

Q: With `O=c1c(O)c(-c2ccc(O)cc2)oc2ccccc12` as the molecule, how does the IC50 (SK-MEL-1 [1]) read?
A: > 100 µM

Q: `COc1ccc2c(=O)c(O)c(-c3ccc(OC)c(O)c3)oc2c1` was tested. Which IC50 (SK-MEL-1 [1]) did it give?
A: 15.5 µM

Q: `COc1ccc2c(=O)c(OC)c(-c3ccc(O)c(OC)c3)oc2c1` was tested. Which IC50 (SK-MEL-1 [1]) did it give?
A: 52 µM

Q: Which results are given for `COc1ccc(-c2oc3ccccc3c(=O)c2OC)cc1O`?
A: Activity (SK-MEL-1 [2]): 15.9%; Activity (SK-MEL-1 [3]): 9.2%; Activity (SK-MEL-1 [4]): 21.9%; Activity (SK-MEL-1 [5]): 24.4%; Activity (SK-MEL-1 [6]): 14.4%; Activity (SK-MEL-1 [7]): 30.7%; Activity (SK-MEL-1 [8]): 21.4%; Activity (SK-MEL-1 [9]): 23.7%; Activity (SK-MEL-1 [10]): 26.8%; Activity (SK-MEL-1 [11]): 37.9%; Activity (SK-MEL-1 [12]): 52.2%; Activity (SK-MEL-1 [13]): 20.2%; Activity (SK-MEL-1 [14]): Active; Activity (SK-MEL-1 [15]): Active; Activity (SK-MEL-1 [16]): Active; Activity (SK-MEL-1 [17]): Active; Activity (SK-MEL-1 [18]): Active; Activity (SK-MEL-1 [19]): Active; Activity (SK-MEL-1 [20]): Active; Activity (SK-MEL-1 [21]): Active; Activity (SK-MEL-1 [22]): Active; Activity (SK-MEL-1 [23]): Dose-dependent effect; inhibition (Bos taurus): Dose-dependent effect; Activity (SK-MEL-1 [24]): Active; IC50 (SK-MEL-1 [1]): 6.9 µM

Q: For `COc1ccc2c(=O)c(OC)c(-c3ccc(O)cc3)oc2c1`, which IC50 (SK-MEL-1 [1]) is on record?
A: > 100 µM

Q: Which IC50 (SK-MEL-1 [1]) does the source give for `COc1ccc2c(=O)c(OC)c(-c3ccc(OC)c(O)c3)oc2c1` here?
A: 26.2 µM

Q: Which IC50 (SK-MEL-1 [1]) does the source give for `COc1cc([C@@H]2c3cc4c(cc3[C@@H](O[C@@H]3O[C@@H]5CO[C@@H](C)O[C@H]5[C@H](O)[C@H]3O)[C@H]3COC(=O)[C@H]23)OCO4)cc(OC)c1O` [ETOPOSIDE] here?
A: 8 µM

Q: Which IC50 (SK-MEL-1 [1]) does the source give for `O=c1c(O)c(-c2ccccc2O)oc2ccccc12` here?
A: > 100 µM

Q: How did the IC50 (SK-MEL-1 [1]) turn out when `COc1c(-c2ccccc2O)oc2ccccc2c1=O` was run?
A: > 100 µM

Q: How did the IC50 (SK-MEL-1 [1]) turn out when `COc1cc(-c2oc3ccccc3c(=O)c2OC)ccc1O` was run?
A: 79 µM
